The values below come from ChEMBL document CHEMBL1142286, “2-Oxo-tetrahydro-1,8-naphthyridines as selective inhibitors of malarial protein farnesyltransferase and as anti-malarials” (Bioorg Med Chem Lett, 2008).

A word on the inhibition: it is the share of the control response that was lost under treatment. The low end stands for little suppression, the high end for strong suppression. The half-life is the time in which the quantity being followed falls by half.

Series [1] is filed under the species Rattus norvegicus. Kind of series: Inhibition of rat protein farnesyltransferase at 5 nM.
Series [2] relates to Plasmodium falciparum. The experiment in a line: Inhibition of Plasmodium falciparum protein farnesyltransferase at 5 nM.
For series [3], the species on record is Rattus norvegicus. The experiment in a line: Inhibition of rat protein farnesyltransferase at 50 nM.
The species named for series [4] is Rattus norvegicus. The experiment in a line: Inhibition of rat protein farnesyltransferase at 5000 nM.
The species entered for series [5] is Rattus norvegicus. The experiment in a line: Inhibition of rat protein farnesyltransferase at 500 nM.
For series [6], the system named is Plasmodium falciparum. Kind of series: Inhibition of Plasmodium falciparum protein farnesyltransferase at 500 nM.
Series [7] has as its system Plasmodium falciparum. The experiment in a line: Inhibition of Plasmodium falciparum protein farnesyltransferase at 50 nM.
Series [8] deals with Plasmodium falciparum. The experiment in a line: Antimalarial activity against chloroquine-sensitive Plasmodium falciparum 3D7 in human red blood cells after 48 hrs. It is filed as functional. The following applies: 3D7, 48 h, read-out: ED50 (the source's name). Summed up:
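P. falciparum strain 3D7 (chloroquine-sensitive) grown in red blood cell cultures. ED50 was taken as the compound concentration that inhibits parasite growth by 50%.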

The test system of series [9] is Plasmodium falciparum. The experiment in a line: Inhibition of Plasmodium falciparum protein farnesyltransferase at 0.5 nM.
The test system of series [10] is Plasmodium falciparum. The experiment in a line: Antimalarial activity against chloroquine-resistant Plasmodium falciparum K1 in human red blood cells after 48 hrs. It is filed as functional. The following applies: K1, 48 h, read-out: ED50 (the source's name). A digest of the protocol: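 Parasites grown in red blood cell cultures; ED50 is the concentration that inhibits parasite growth by 50%.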

Series [11] is filed under the species Rattus norvegicus. The experiment in a line: Inhibition of rat protein geranylgeranyltransferase 1 at 1 uM. Summed up: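 Run like the rat PFT assay, but with rat PGGT-I (5 ng), H-Ras-CVLL peptide as substrate, and [3H]geranylgeranyl pyrophosphate as donor. Read-out is percent inhibition at a single inhibitor concentration.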
For series [12], the species on record is Rattus norvegicus. Kind of series: Inhibition of rat protein farnesyltransferase at 0.5 nM.
Series [13] in a line: (§1) Metabolic stability assessed as half life in mouse liver microsomes. It is filed as ADME, Microsome. The following applies: liver microsomes. A digest of the protocol: (§2)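 Compound incubated with mouse liver microsomes. Half-time is for the loss of parent compound, in minutes.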
Background: Liver microsomes are vesicles of endoplasmic reticulum, rich in cytochrome P450 enzymes.

The subject of series [14] is Plasmodium falciparum. Kind of series: Antimalarial activity against Plasmodium falciparum. The following applies: read-out: ED50. It is filed as functional. Summed up:
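P. falciparum parasites (chloroquine-sensitive strain 3D7 and chloroquine-resistant strain K1) were grown in red blood cell cultures with compound. ED50 is the concentration giving 50% inhibition of parasite growth, in nM.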

Series [15] relates to Liver. The description is as §1. It is filed as ADME, Microsome. As to conditions: microsomes. A digest of the protocol: as §2

Consider `Cn1cnc(S(=O)(=O)NC2Cc3cc(C#N)cnc3N(Cc3cncn3C)C2=O)c1` (configuration not stated), for which the inhibition was 0% in series [1]; 32% in [2]; 1% in [3]; 39% in [4]; 0% in series [5]; 94% in [6]. Besides, the inhibition in series [7] worked out at 66%; in series [9], 15%; in series [11] it was 0%; in [12], 0%. In addition, the EC50 in [8] and in [10] was greater than 5000 nM throughout.
For the molecule `Cn1cnc(S(=O)(=O)N(Cc2ccc(S(C)(=O)=O)cc2)C2Cc3cc(C#N)cnc3N(Cc3cncn3C)C2=O)c1` (configuration not stated), the inhibition in series [1] was 0%; in [2], 80%; in [3] it was 0%; in [4], 47%; in series [5], 9%; in series [6] it was 99%. The inhibition in series [7] is 98%; in [9], 27%; in series [11], 0%; in series [12], 0%. Besides, in series [13], the half-life stood at 52 min. The EC50 in series [8] was 420 nM; in series [10], 300 nM.
As to `COC(=O)N1CCC(CN(C2Cc3cc(C#N)ccc3N(Cc3cncn3C)C2)S(=O)(=O)c2ccccn2)CC1` (configuration not stated), in series [14], the EC50 was 320 nM. Moreover, the half-life in series [13] is 5.4 min.
For `COC(=O)N1CCC(CN(C2Cc3cc(C#N)ccc3N(Cc3cncn3C)C2)S(=O)(=O)c2cn(C)cn2)CC1` (configuration not stated), the half-life in series [13] came out at 3.8 min.
In the case of `Cn1cncc1CN1C(=O)C(N(Cc2ccc(S(C)(=O)=O)cc2)S(=O)(=O)c2ccccn2)Cc2cc(C#N)cnc21` (configuration not stated), the inhibition in [2] was 3%; in series [6], 91%; in [7], 48%; in [9], 0%. The half-life in series [13] was determined as 15 min. The EC50 was 3100 nM in series [8] and greater than 5000 nM in [10].
Consider `COC(=O)N1CCC(CN(C2Cc3cc(C#N)cnc3N(Cc3cncn3C)C2=O)S(=O)(=O)c2ccccn2)CC1` (configuration not stated), for which the inhibition in series [2] was 16%; in series [6], 97%; in series [7], 88%; in series [9], 0%. Besides, the EC50 came out at 320 nM in series [8] and 310 nM in [10].
As to `Cn1cnc(S(=O)(=O)NC2Cc3cc(Br)cnc3N(Cc3cncn3C)C2=O)c1` (configuration not stated), the inhibition came out at 5% in series [1]; 0% in series [2]; 8% in series [3]; 51% in series [4]; 8% in [5]; 74% in [6]. Also, the inhibition in series [7] is 28%; in [9] it was 0%; in series [11] it was 16%; in [12], 0%. For the same molecule, the EC50 in [8] and in [10] was greater than 5000 nM in each case.
Turning to `COC(=O)N1CCC(CN(C2Cc3cc(C#N)cnc3N(Cc3cncn3C)C2=O)S(=O)(=O)c2cn(C)cn2)CC1` (configuration not stated), the inhibition in series [1] was 7%; in [2], 71%; in series [3], 28%; in [4], 85%; in series [5], 71%; in series [6], 98%. Moreover, the inhibition in [7] is 95%; in [9], 33%; in [11], 5%; in [12], 0%. The half-life in [13] is greater than 120 min. The EC50 in [8] turned out to be 350 nM; in series [10], 175 nM.
As for `Cn1cnc(S(=O)(=O)N(Cc2ccc(S(C)(=O)=O)cc2)C2Cc3cc(C#N)ccc3N(Cc3cncn3C)C2)c1` (configuration not stated), the t1/2 in [15] is 15.6 min.
